Test results from ChEMBL document CHEMBL1821623, “Anti-influenza virus polyketides from the acid-tolerant fungus Penicillium purpurogenum JS03-21” (J Nat Prod, 2011).

Each compound was assayed on OVCAR-3 (assay: Cytotoxicity against human OVCAR3 cells).
Format: functional
`CCCCC[C@@H]1Cc2cc(O)c(C(=O)O)c3c2[C@H](C[C@]2(OC[C@H](CC(=O)C(C)(CC)C(=O)OC)[C@H]2C)O3)O1` (stereo not given in full) [BERKELIC ACID] showed a GI50 of 0.091 µM.

These compounds were tested on Influenza A virus (assay: Antiviral activity against Influenza A virus H1N1 infected in MDCK cells assessed as compound concentration required for inhibiting influenza virus yield at 48 h post-infection by crystal violet staining based CPE inhibition assay).
Format: functional, organism-based
Summary of the method: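 CPE-inhibition assay against influenza A (H1N1). Ribavirin was the positive control. Activity was reported as an IC50 in μM.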
With `CC1=C(O)C(=O)c2cc(O)c(O)cc2C1=O` the IC50 was greater than 200 µM.
`C/C=C/C1=CC2=CC(=O)[C@@](C)(OC(=O)c3c(C)cc(O)cc3O)C(=O)[C@@]2(O)CO1` was tested, and the IC50 was 64 µM.
`O=Cc1cc(C(=O)O)cc(O)c1C(=O)c1c(O)cccc1O` was tested, and the IC50 was 58.6 µM.
Work on `C/C=C/C1=CC2=CC(=O)[C@@](C)(OC(=O)c3c(C)cc(O)cc3O)C(=O)C2=CO1` yielded an IC50 greater than 200 µM.
In the case of `CCC[C@]1(OC)OC(=O)c2c1cc(O)c(O)c2C` [PURPURESTER A], the IC50 is reported as 85.3 µM.
Work on `CC/C=C1\OC(=O)c2c1cc(O)c(O)c2C` [PURPURESTER B] yielded an IC50 greater than 200 µM.
In the case of `C/C=C/C1=CC2=CC(=O)[C@@](C)(OC(=O)c3c(C)cc(O)cc3O)C(=O)[C@@]2(O)[C@@H](O)O1` [PURPURQUINONE A], the IC50 is reported as greater than 200 µM.
`C/C=C/C1=CC2=CC(=O)[C@@](C)(OC(=O)c3c(O)cc(O)c(O)c3C)C(=O)[C@@]2(O)[C@@H](O)O1` [PURPURQUINONE B] was tested, and the IC50 was 61.3 µM.
For `NC(=O)c1ncn([C@@H]2O[C@H](CO)[C@@H](O)[C@H]2O)n1` [RIBAVIRIN], the IC50 was 101 µM.
